Experimental data reported in ChEMBL document CHEMBL5329220, “Discovery of pyrazolopyrimidines that selectively inhibit CSF-1R kinase by iterative design, synthesis and screening against glioblastoma cells” (RSC Med Chem, 2023).
Activity calls are given as the source filed them. The calls are words filed in the database; no cut-off is given here.

How the values were obtained:
T98 [1] = test: Antiproliferative activity against human T98 cells assessed as reduction in cell viability incubated for 5 days by PrestoBlue reagent based fluorescence assay; type: functional; conditions: T98, 120 h
Procedure, shortened: (§1)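 Cells seeded in DMEM/10% FBS/2 mM L-glutamine (U87 1×10^3, T98 5×10^2 per well), allowed 48 h at 37 °C, then given fresh medium plus compound from 20× intermediate stocks; untreated wells had 0.1% v/v DMSO. After 5 d, PrestoBlue reading (ex 540, em 590 nm, 60–90 min). EC50 from 4-parameter logistic fit of values normalised to untreated cells, bottom fixed at zero.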

E57 [2] = test: Antiproliferative activity against human E57 cells assessed as reduction in cell viability at 0.01 to 10 uM incubated for 72 hrs by Hoechst staining based nuclei count assay; conditions: dose 0.01-10 µM
E21 [3] = test: Antiproliferative activity against human E21 cells assessed as reduction in cell viability at 0.01 to 10 uM incubated for 72 hrs by Hoechst staining based nuclei count assay; conditions: dose 0.01-10 µM
E21 [4] = test: Antiproliferative activity against human E21 cells assessed as phenotypic change at 1 to 5 uM incubated for 72 hrs in presence of INK128 by Hoechst 33342/ Alexa Fluor 488 staining based PCA analysis; type: functional, cell-based; conditions: dose 1-5 µM
Procedure, shortened: (§2)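 Patient-derived glioma stem cells kept in laminin-coated DMEM/F12 with FGF, EGF, B27 and N2, plated at 500–1500 cells/well on laminin (10 μg mL−1). After overnight attachment, dosed in triplicate with 0.1% DMSO final, 72 h at 37 °C. Live MitoTracker DeepRed (final 300 nM, 30 min), formaldehyde fixation (final 4%), Cell Painting staining and imaging, CellProfiler features, PCA of phenotypic profiles.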

E57 [5] = test: Antiproliferative activity against human E57 cells assessed as phenotypic change at 1 to 2.5 uM incubated for 72 hrs in presence of INK128 by Hoechst 33342/ Alexa Fluor 488 staining based PCA analysis; conditions: dose 1-2.5 µM
E31 = test: Antiproliferative activity against human E31 cells assessed as phenotypic change at 1 to 5 uM incubated for 72 hrs in presence of INK128 by Hoechst 33342/ Alexa Fluor 488 staining based PCA analysis; type: functional, cell-based; conditions: dose 1-5 µM; procedure, shortened: as §2
U-87 MG [6] = test: Antiproliferative activity against human U87 cells assessed as reduction in cell viability incubated for 5 days by PrestoBlue reagent based fluorescence assay; type: functional, U-87MG ATCC; conditions: 120 h; procedure, shortened: as §1
T98 [7] = test: Antiproliferative activity against human T98 cells assessed as reduction in cell viability at 3 to 30 uM incubated for 5 days by PrestoBlue reagent based fluorescence assay; type: functional; conditions: dose 3-30 µM, time 5.0 day
Procedure, shortened: (§3)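 U87 (1×10^3/well) and T98 (5×10^2/well) cells in DMEM with 10% FBS and 2 mM L-glutamine, grown 48 h at 37 °C, 5% CO2, then medium replaced. Compounds added from 20× intermediate dilutions at 3, 10 and 30 μM for 5 d, in triplicate; DMSO 0.1% v/v control. PrestoBlue 60–90 min, fluorescence ex 540/em 590 nm. Normalised to untreated cells; 4-parameter logistic fit, minimum constrained to zero.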

U-87 MG [8] = test: Antiproliferative activity against human U87 cells assessed as reduction in cell viability incubated at 3 to 30 uM for 5 days by PrestoBlue reagent based fluorescence assay; type: functional; conditions: U-87MG ATCC, dose 3-30 µM, time 5.0 day; procedure, shortened: as §3
E21 [9] = test: Antiproliferative activity against human E21 cells assessed as reduction in cell survival incubated for 72 hrs by Hoechst staining based nuclei count assay

SMILES	EC50 (T98 [1])	Activity (T98 [7])	also measured
CCCNc1ncc2c(C#CCN3CCCC(N(C)C)C3)nn(CC3CCCC3)c2n1 (stereo not given)	< 4 µM	–	–
CN(C)C1CCN(CC#Cc2nn(C3CCCC3)c3nc(NCc4ccccc4)ncc23)C1 (stereo not given)	2 µM	–	Activity (E57 [2]): Active; Activity (E21 [3]): Active; Activity (E21 [4]): Active; Activity (E57 [5]): Active; Activity (E31): Active
CNc1ncc2c(C#CCN3CCC(N(C)C)CC3)nn(CC3CCCC3)c2n1	14.8 µM	–	EC50 (U-87 MG [6]): 15.9 µM
CNc1ncc2c(C#CCN3CCCC(N(C)C)C3)nn(CC3CCCC3)c2n1 (racemic)	10.8 µM	–	EC50 (U-87 MG [6]): 5 µM
CCOC(=O)C1CCN(CC#Cc2nn(CC3CCCC3)c3nc(NC)ncc23)CC1	–	Active	–
CNc1ncc2c(C#CCN3CCCC(N(C)C)C3)nn(CC3CCCCC3)c2n1 (stereo not given)	–	Active	–
CNc1ncc2c(C#CCN3CCCC(N(C)C)C3)nn(C3CCCCC3)c2n1 (stereo not given)	–	Active	–
CC1CCN(CC#Cc2nn(CC3CCCC3)c3ncnc(N)c23)CC1	< 30 µM	–	EC50 (U-87 MG [6]): < 30 µM
CN(C)C1CCCN(CC#Cc2nn(CC3CCCCC3)c3nc(NC(C)(C)C)ncc23)C1 (stereo not given)	–	Active	Activity (U-87 MG [8]): Active
CNc1ncc2c(C#CCN3CCCCCC3)nn(CC3CCCC3)c2n1	4.6 µM	–	–
CCOC(=O)N1CCN(CC#Cc2nn(CC3CCCC3)c3nc(NC)ncc23)CC1	–	Active	–
CN(C)C1CCCN(CC#Cc2nn(CC3CCCC3)c3nc(NC(C)(C)C)ncc23)C1 (stereo not given)	< 4 µM	–	–
CCC(CC)Nc1ncc2c(C#CCN3CCCC(N(C)C)C3)nn(CC3CCCC3)c2n1 (stereo not given)	< 4 µM	–	Activity (E21 [9]): Dose-Dependent Effect
Cn1nnc2c(C(N)=O)ncn2c1=O	–	–	Activity (U-87 MG [8]): Active
CNc1ncc2c(C#CCN3CCCC(N(C)C)C3)nn(C3CCCC3)c2n1 (stereo not given)	–	Active	–
CN(C)C1CCCN(CC#Cc2nn(C3CCCC3)c3nc(NC(C)(C)C)ncc23)C1 (stereo not given)	–	Active	Activity (U-87 MG [8]): Active; Activity (E21 [9]): Dose-Dependent Effect
CN(C)C1CCCN(CC#Cc2nn(C3CCCCC3)c3nc(NC(C)(C)C)ncc23)C1 (stereo not given)	–	Active	Activity (U-87 MG [8]): Active
CN(C)C1CCCN(CC#Cc2nn(CC3CCCC3)c3nc(NCc4ccccc4)ncc23)C1 (stereo not given)	< 4 µM	–	–
CNc1ncc2c(C#CCN3CCC(NC(C)=O)CC3)nn(CC3CCCC3)c2n1	–	Active	–
CN(C)C1CCN(CC#Cc2nn(C3CCCCC3)c3nc(NC(C)(C)C)ncc23)C1 (stereo not given)	2.54 µM	–	Activity (E21 [9]): Dose-Dependent Effect; EC50 (U-87 MG [6]): 2.71 µM
